# Reference: publication PMC3172365 (Biochemistry, 2011)
# Molecular target: T1, E. coli MutL (Escherichia coli, UniProt P23367)
# T1 sequence (P23367 1-615): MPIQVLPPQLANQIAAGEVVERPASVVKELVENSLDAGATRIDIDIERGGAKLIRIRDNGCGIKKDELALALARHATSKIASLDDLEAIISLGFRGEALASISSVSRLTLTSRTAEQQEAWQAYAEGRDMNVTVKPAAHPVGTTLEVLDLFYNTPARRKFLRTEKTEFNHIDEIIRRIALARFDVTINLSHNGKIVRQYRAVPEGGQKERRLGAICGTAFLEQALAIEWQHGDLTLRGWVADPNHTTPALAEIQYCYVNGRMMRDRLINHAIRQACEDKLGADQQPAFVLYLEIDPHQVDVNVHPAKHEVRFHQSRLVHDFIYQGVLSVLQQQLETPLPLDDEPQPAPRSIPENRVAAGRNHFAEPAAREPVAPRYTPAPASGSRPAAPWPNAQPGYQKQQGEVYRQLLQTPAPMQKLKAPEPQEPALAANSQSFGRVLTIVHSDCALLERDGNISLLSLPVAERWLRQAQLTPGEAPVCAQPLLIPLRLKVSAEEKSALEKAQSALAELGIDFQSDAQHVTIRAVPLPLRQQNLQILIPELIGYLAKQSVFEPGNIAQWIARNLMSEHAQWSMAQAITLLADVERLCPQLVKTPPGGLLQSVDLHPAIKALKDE
# Assay: analytical sedimentation velocity titration
# Type: binding
# Procedure, shortened: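 Sedimentation velocity at 42,000 rpm and 25°C with purified MutL dialyzed into Buffer M (50 mM potassium phosphate pH 7.4, 50 mM KCl, 0.1 mM EDTA, 1 mM 2-mercaptoethanol) and filtered. Loading was 0.25–3.94 µM monomer, alone or with 1 mM MgCl2 + 35 µM AMPPNP (scanned 230/280 nm), or 1.75 µM dimer with varied AMPPNP (scanned 292 nm). Scans every 2.5 min gave c(s) distributions and weight-average s20,w.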
smiles,measurement,value
Nc1ncnc2c1ncn2[C@@H]1O[C@H](COP(=O)(O)OP(=O)(O)NP(=O)(O)O)[C@@H](O)[C@H]1O [AMPPNP],Kd,25.6 µM
